Assays:
Format in all cases: functional, cell-based
[1] = (§1) Cytotoxicity against human PC3 cells after 72 hrs by MTT assay; conditions: PC-3, 72 h
Outline: (§2)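 Cells trypsinized at 80-90% confluence, seeded at 2×10^3/well overnight, then given compounds (DMSO stocks diluted in medium) at various concentrations for 72 h at 37 °C. Controls: 0.1% DMSO negative, adriamycin positive. MTT (5 mg/ml) added for 4 h, formazan dissolved in SDS 12 h, A595 read. IC50 from dose-response curves.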

[2] = system: PC-3; assay: as §1; outline: as §2
[3] = system: Bcap37; assay: Cytotoxicity against human Bcap37 cells after 72 hrs by MTT assay; conditions: for IC50: Bcap37, 72 h
Outline: as §2, with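 “Cancer lines grown in RPMI 1640 with 10% heat-inactivated FBS, 37 °C, 5% CO2. Cells” for “Cells”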

[4] = system: MCF7; assay: Cytotoxicity against human MCF7 cells after 72 hrs by MTT assay; conditions: for IC50: MCF7, 72 h
Outline: as §2, with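 “Cancer lines grown in RPMI 1640 with 10% heat-inactivated FBS, 37 °C, 5% CO2. Cells” for “Cells”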

[5] = system: MGC-803; assay: Cytotoxicity against human MGC803 cells after 72 hrs by MTT assay; conditions: for IC50: MGC-803, 72 h
Outline: as §2, with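 “Cancer lines grown in RPMI 1640 with 10% heat-inactivated FBS, 37 °C, 5% CO2. Cells” for “Cells”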

[6] = system: A-375; assay: Cytotoxicity against human A375 cells after 72 hrs by MTT assay; conditions: for IC50: A-375, 72 h
Outline: as §2, with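 “Cancer lines grown in RPMI 1640 with 10% heat-inactivated FBS, 37 °C, 5% CO2. Cells” for “Cells”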

SMILES | IC50 [1] | Activity [2] | Activity [3] | IC50 [3] | Activity [4] | IC50 [4] | Activity [5] | IC50 [5] | Activity [6] | IC50 [6]
C=C(C)[C@@H]1CC[C@]2(C(=O)OCCCCN3CCOCC3)CC[C@]3(C)[C@H](CC[C@@H]4[C@@]5(C)CCC(=O)C(C)(C)[C@@H]5CC[C@]43C)[C@@H]12 | 7.2 µM | Dose-dependent effect | Dose-dependent effect | 5.2 µM | Dose-dependent effect | 8.5 µM | Dose-dependent effect | 5.6 µM | Dose-dependent effect | 6.8 µM
C=C(C)[C@@H]1CC[C@]2(C(=O)OCCN3CCN(C(=O)CCCCCCCC)CC3)CC[C@]3(C)[C@H](CC[C@@H]4[C@@]5(C)CCC(=O)C(C)(C)[C@@H]5CC[C@]43C)[C@@H]12 | > 20 µM | Dose-dependent effect | Dose-dependent effect | > 20 µM | Dose-dependent effect | 17.6 µM | Dose-dependent effect | > 20 µM | Dose-dependent effect | > 20 µM
C=C(C)[C@@H]1CC[C@]2(C(=O)O)CC[C@]3(C)[C@H](CC[C@@H]4[C@@]5(C)CCC(=O)C(C)(C)[C@@H]5CC[C@]43C)[C@@H]12 [BETUNOLIC ACID] | 13.9 µM | Dose-dependent effect | Dose-dependent effect | 25.7 µM | Dose-dependent effect | 18.2 µM | – | 17.7 µM | Dose-dependent effect | 28.9 µM
C=C(C)[C@@H]1CC[C@]2(C(=O)OCCCN(CC)CC)CC[C@]3(C)[C@H](CC[C@@H]4[C@@]5(C)CCC(=O)C(C)(C)[C@@H]5CC[C@]43C)[C@@H]12 | 7 µM | Dose-dependent effect | Dose-dependent effect | 6.1 µM | Dose-dependent effect | 7.3 µM | Dose-dependent effect | 6.8 µM | Dose-dependent effect | 9.3 µM
C=C(C)[C@@H]1CC[C@]2(C(=O)OCCN3CCN(C(=O)c4c(Cl)cccc4Cl)CC3)CC[C@]3(C)[C@H](CC[C@@H]4[C@@]5(C)CCC(=O)C(C)(C)[C@@H]5CC[C@]43C)[C@@H]12 | 14.1 µM | Dose-dependent effect | Dose-dependent effect | > 20 µM | Dose-dependent effect | 10.8 µM | Dose-dependent effect | 16.6 µM | Dose-dependent effect | 17.4 µM
C=C(C)[C@@H]1CC[C@]2(C(=O)OCCN3CCN(C(=O)/C=C/c4ccccc4)CC3)CC[C@]3(C)[C@H](CC[C@@H]4[C@@]5(C)CCC(=O)C(C)(C)[C@@H]5CC[C@]43C)[C@@H]12 | 11 µM | Dose-dependent effect | Dose-dependent effect | 9.4 µM | Dose-dependent effect | 7.3 µM | Dose-dependent effect | 13.4 µM | Dose-dependent effect | 9.3 µM
C=C(C)[C@@H]1CC[C@]2(C(=O)OCCN(CC)CC)CC[C@]3(C)[C@H](CC[C@@H]4[C@@]5(C)CCC(=O)C(C)(C)[C@@H]5CC[C@]43C)[C@@H]12 | 10.1 µM | Dose-dependent effect | Dose-dependent effect | 15.6 µM | Dose-dependent effect | 12.8 µM | Dose-dependent effect | 11.7 µM | Dose-dependent effect | 14.3 µM
C=C(C)[C@@H]1CC[C@]2(C(=O)OCCN3CCN(C(=O)C(CC)CCCC)CC3)CC[C@]3(C)[C@H](CC[C@@H]4[C@@]5(C)CCC(=O)C(C)(C)[C@@H]5CC[C@]43C)[C@@H]12 (stereo partly specified) | > 20 µM | Dose-dependent effect | Dose-dependent effect | 18.7 µM | Dose-dependent effect | 15.4 µM | Dose-dependent effect | 13.4 µM | Dose-dependent effect | > 20 µM
C=C(C)[C@@H]1CC[C@]2(C(=O)OCCCN3CCOCC3)CC[C@]3(C)[C@H](CC[C@@H]4[C@@]5(C)CCC(=O)C(C)(C)[C@@H]5CC[C@]43C)[C@@H]12 | 6.6 µM | Dose-dependent effect | Dose-dependent effect | 7.2 µM | Dose-dependent effect | 9.3 µM | Dose-dependent effect | 5.6 µM | Dose-dependent effect | 8.6 µM
C=C(C)[C@@H]1CC[C@]2(C(=O)OCCCN3CCCCC3)CC[C@]3(C)[C@H](CC[C@@H]4[C@@]5(C)CCC(=O)C(C)(C)[C@@H]5CC[C@]43C)[C@@H]12 | 5.7 µM | Dose-dependent effect | Dose-dependent effect | 9.5 µM | Dose-dependent effect | 6.6 µM | Dose-dependent effect | 6.3 µM | Dose-dependent effect | 9.5 µM
C=C(C)[C@@H]1CC[C@]2(C(=O)OCCCCBr)CC[C@]3(C)[C@H](CC[C@@H]4[C@@]5(C)CCC(=O)C(C)(C)[C@@H]5CC[C@]43C)[C@@H]12 | > 20 µM | Dose-dependent effect | Dose-dependent effect | > 20 µM | Dose-dependent effect | > 20 µM | Dose-dependent effect | > 20 µM | Dose-dependent effect | > 20 µM
C=C(C)[C@@H]1CC[C@]2(C(=O)OCCN3CCOCC3)CC[C@]3(C)[C@H](CC[C@@H]4[C@@]5(C)CCC(=O)C(C)(C)[C@@H]5CC[C@]43C)[C@@H]12 | 11.3 µM | Dose-dependent effect | Dose-dependent effect | 8.8 µM | Dose-dependent effect | 10.1 µM | Dose-dependent effect | 9.4 µM | Dose-dependent effect | 10.5 µM
C=C(C)[C@@H]1CC[C@]2(C(=O)OCCCBr)CC[C@]3(C)[C@H](CC[C@@H]4[C@@]5(C)CCC(=O)C(C)(C)[C@@H]5CC[C@]43C)[C@@H]12 | > 20 µM | Dose-dependent effect | Dose-dependent effect | > 20 µM | Dose-dependent effect | > 20 µM | Dose-dependent effect | > 20 µM | Dose-dependent effect | > 20 µM
C=C(C)[C@@H]1CC[C@]2(C(=O)OCCBr)CC[C@]3(C)[C@H](CC[C@@H]4[C@@]5(C)CCC(=O)C(C)(C)[C@@H]5CC[C@]43C)[C@@H]12 | > 20 µM | Dose-dependent effect | Dose-dependent effect | > 20 µM | Dose-dependent effect | > 20 µM | Dose-dependent effect | > 20 µM | Dose-dependent effect | > 20 µM
COc1cccc2c1C(=O)c1c(O)c3c(c(O)c1C2=O)C[C@@](O)(C(=O)CO)C[C@@H]3O[C@H]1C[C@H](N)[C@H](O)[C@H](C)O1 [DOXORUBICIN] | – | Dose-dependent effect | Dose-dependent effect | 1.2 µM | – | 1.35 µM | Dose-dependent effect | – | Dose-dependent effect | 1 µM
C=C(C)[C@@H]1CC[C@]2(C(=O)OCCN3CCN(C(=O)c4c(F)cccc4Cl)CC3)CC[C@]3(C)[C@H](CC[C@@H]4[C@@]5(C)CCC(=O)C(C)(C)[C@@H]5CC[C@]43C)[C@@H]12 | 9.3 µM | Dose-dependent effect | Dose-dependent effect | 7.5 µM | Dose-dependent effect | 8.1 µM | Dose-dependent effect | 5.3 µM | Dose-dependent effect | 8.4 µM
C=C(C)[C@@H]1CC[C@]2(C(=O)OCCN3CCN(C(=O)c4cccc(F)c4)CC3)CC[C@]3(C)[C@H](CC[C@@H]4[C@@]5(C)CCC(=O)C(C)(C)[C@@H]5CC[C@]43C)[C@@H]12 | 6.8 µM | Dose-dependent effect | Dose-dependent effect | 6.4 µM | Dose-dependent effect | 5.4 µM | Dose-dependent effect | 4.9 µM | Dose-dependent effect | 7.6 µM

Source: ChEMBL document CHEMBL3414513, “Synthesis and biological evaluation of betulonic acid derivatives as antitumor agents” (Eur J Med Chem, 2015)
